Experimental data taken from ChEMBL document CHEMBL1138360, “Hypoxia-selective 3-alkyl 1,2,4-benzotriazine 1,4-dioxides: the influence of hydrogen bond donors on extravascular transport and antitumor activity” (J Med Chem, 2007).

Columns and labels:
[1] = system: SiHa; assay: Cytotoxicity against SiHa cells under hypoxic condition after 4 hrs; type: functional, cell-based; conditions: Homo sapiens
In short: (§1)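 HT29 or SiHa cells exposed to drug for 4 h in 96-well plates under anoxia (H2/Pd anaerobic chamber). IC50 determined.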

[2] = system: HT-29; assay: Ratio of IC50 for HT29 cells in aerobic condition to IC50 for HT29 cells in hypoxic condition after 4 hrs; type: functional, Homo sapiens
In short: (§2)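 Aerobic and anoxic (H2/Pd chamber) IC50s measured in the same experiment after 4 h exposure, HT29 or SiHa cells. Ratio computed as aerobic IC50/anoxic IC50.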

[3] = system: HT-29; assay: Drug penetration in anoxic HT29 cells assessed as penetration half distance; type: ADME, cell-based; conditions: human
[4] = system: HT-29; assay: Cell viability in anoxic HT29 cells assessed as drug level providing 10% surviving fraction by clonogenic assay; type: cell-based; conditions: human
[5] = system: SiHa; assay: Ratio of IC50 for SiHa cells in aerobic condition to IC50 for SiHa cells in hypoxic condition after 4 hrs; type: functional, Homo sapiens; in short: as §2
[6] = system: HT-29; assay: Cytotoxicity against HT29 cells under hypoxic condition after 4 hrs; type: functional, cell-based; conditions: Homo sapiens, HT-29, 4 h; in short: as §1
[7] = system: HT-29; assay: Antitumor activity against HT29 tumor inoculated in CD1 nude mouse at 421 umol/kg, ip relative to control; type: functional, Homo sapiens
[8] = AUC (0 to infinity) in CD1 mouse plasma at 421 umol/kg, ip; type: ADME, organism-based; set-up: dose 421 umol/kg, time infinity, route intraperitoneal
In short: (§3)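 Single i.p. dose to homozygous nude CD-1 Foxn1nu mice, at 75 or 100% of MTD (MTD set by 1.33-fold dose steps; highest dose without death, >15% weight loss or severe morbidity in any of six mice). Total drug measured in plasma by HPLC. AUC, Cmax and terminal t½ derived noncompartmentally. Measured levels taken as free drug.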

[9] = Terminal half life in CD1 mouse plasma at 421 umol/kg, ip; type: ADME, organism-based; in short: as §3
[10] = Cmax in CD1 mouse plasma at 421 umol/kg, ip; type: ADME, organism-based; set-up: dose 421 umol/kg, route intraperitoneal; in short: as §3
[11] = system: HT-29; assay: Antitumor activity against HT29 tumor inoculated in CD1 nude mouse at 421 umol/kg, ip administered 5 mins after gamma irradiation by excision assay relative to radiation alone; type: functional, Homo sapiens
In short: (§4)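 HT29 xenografts in nude CD-1 mice received 20 Gy γ radiation, then a single i.p. drug dose 5 min later, at 100% or 75% of MTD. Tumors excised 18 h afterwards, dissociated to single cells and plated for clonogens/g tumor. Hypoxic cell kill = log(clonogens/g, radiation only) − log(clonogens/g, radiation + drug).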

[12] = Toxicity in ip dosed CD1 mouse; type: organism-based; conditions: in vivo
In short: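 Single i.p. doses given to homozygous nude CD-1 Foxn1nu mice, with the vehicle formulated per compound. Doses escalated in 1.33-fold increments. MTD was defined as the highest dose causing no mortality, no body weight loss >15% and no other severe morbidity in any of six mice.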

[13] = system: HT-29; assay: Diffusion coefficient, D in aerobic HT29 multicellular layers; type: ADME, cell-based; conditions: human
In short: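 Drug flux measured through HT29 multicellular layers on Teflon support membranes under 95% O2 at 37 °C, 50 µM initial donor concentration. Donor and receiver levels fitted with a diffusion model. Layer thickness estimated from flux of internal standard urea.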

[14] = AUC (0 to infinity) in CD1 mouse plasma at 562 umol/kg, ip; type: ADME, organism-based; set-up: dose 562 umol/kg, time infinity, route intraperitoneal; in short: as §3
[15] = Cmax in CD1 mouse plasma at 562 umol/kg, ip; type: ADME, organism-based; set-up: dose 562 umol/kg, route intraperitoneal; in short: as §3
[16] = system: HT-29; assay: Antitumor activity against HT29 tumor inoculated in CD1 nude mouse at 562 umol/kg, ip administered 5 mins after gamma irradiation by excision assay relative to radiation alone; type: functional, Homo sapiens; in short: as §4
[17] = Solubility in culture medium in presence of 5% fetal calf serum; type: physicochemical; conditions: culture medium with 5% fetal calf serum
In short: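 Solubility determined at 22 °C in culture medium containing 5% fetal calf serum.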

Row | Structure (SMILES) | IC50 [1] [nM] | Ratio IC50 [2] | Penetration half distance [3] [µm] | Activity [4] [µM·h] | Ratio IC50 [5] | IC50 [6] [µM] | solubility [17] [mM] | other results
1 | CCc1n[n+]([O-])c2cc(OCCN(C)C)ccc2[n+]1[O-] | 500 | 105 | 34 | 1.8 | 128 | 0.7 |  | 
2 | CCc1n[n+]([O-])c2ccc(OCCO)cc2[n+]1[O-] | 7900 | 54 | 34 | 97.3 | 203 | 14.4 |  | 
3 | CCc1n[n+]([O-])c2ccc(OCCCO)cc2[n+]1[O-] | 8600 | 54 | 34 | 108.9 | 105 | 17 |  | 
4 | CCc1n[n+]([O-])c2ccc(OCCN(C)C)cc2[n+]1[O-] | 800 | 307 | 34 | 5.1 | 374 | 1.3 |  | Activity [7]: 0.23%; AUC(0-inf) [8]: 55.7 µM·h; half-life [9]: 32.2 min; Cmax [10]: 55.5 µM; Activity [11]: 0.88%; MTD [12]: 562 µmol/kg
5 | CCc1n[n+]([O-])c2cc(OCCOC)ccc2[n+]1[O-] | 1800 | 69 | 34 | 40.7 | 116 | 4.7 |  | 
6 | Cc1n[n+]([O-])c2ccccc2[n+]1[O-] | 3000 | 67 | 34 | 25.3 | 57 | 4.1 |  | D [13]: 19.15 10^-7cm2/sec
7 | [O-][n+]1nc(CCO)[n+]([O-])c2ccccc21 | 1700 | 153 | 34 | 18.1 | 526 | 3.7 |  | D [13]: 4.41 10^-7cm2/sec
8 | COCCCc1n[n+]([O-])c2ccccc2[n+]1[O-] | 2400 | 86 | 34 | 26.7 | 272 | 6.9 |  | D [13]: 21.3 10^-7cm2/sec
9 | [O-][n+]1nc(-c2ccccc2)[n+]([O-])c2ccccc21 | 2200 | 2 | 34 |  | 1 | 4.4 |  | 
10 | [O-][n+]1nc(CCN2CCOCC2)[n+]([O-])c2ccccc21 | 2200 | 107 | 34 | 10 | 225 | 3.8 |  | 
11 | [O-][n+]1nc(CCCN2CCOCC2)[n+]([O-])c2ccccc21 | 1000 | 91 | 34 | 3.2 | 132 | 2.2 |  | D [13]: 7.47 10^-7cm2/sec
12 | CN(C)CCCc1n[n+]([O-])c2ccccc2[n+]1[O-] | 200 | 71 | 34 | 2.1 | 58 | 0.39 |  | 
13 | CCc1n[n+]([O-])c2ccc(C)cc2[n+]1[O-] | 3600 | 63 | 34 | 52.4 | 214 | 11.4 |  | 
14 | COCCc1n[n+]([O-])c2ccc(C)cc2[n+]1[O-] | 1900 | 63 | 34 | 57.9 | 150 | 6.6 |  | D [13]: 17.34 10^-7cm2/sec
15 | CCc1n[n+]([O-])c2ccc(OC)cc2[n+]1[O-] | 6800 | 73 | 34 | 69.9 | 175 | 16.8 |  | AUC(0-inf) [14]: 138 µM·h; Cmax [15]: 71.5 µM; MTD [12]: 750 µmol/kg; Activity [16]: 0.76%
16 | [O-][n+]1nc(CCCN2CCCCC2)[n+]([O-])c2ccccc21 | 600 | 36 | 34 | 1.5 | 55 | 1 |  | D [13]: 6.5 10^-7cm2/sec
17 | Cc1ccc2c(c1)[n+]([O-])c(CCO)n[n+]2[O-] | 1200 | 82 | 34 | 22.2 | 208 | 4.3 |  | 
18 | CCc1n[n+]([O-])c2ccc(OCCOC)cc2[n+]1[O-] | 14200 | 120 | 34 | 213.2 | 70 | 17.9 |  | 
19 | COCCc1n[n+]([O-])c2ccccc2[n+]1[O-] | 1600 | 49 | 34 | 21.3 | 61 | 3.5 |  | Activity [7]: 0.3%; AUC(0-inf) [8]: 113 µM·h; half-life [9]: 18 min; Cmax [10]: 176 µM; Activity [11]: 0.8%; MTD [12]: 421 µmol/kg; D [13]: 20.89 10^-7cm2/sec
20 | [O-][n+]1nc(CCCO)[n+]([O-])c2ccccc21 | 3100 | 110 | 34 | 30.2 | 85 | 3.7 |  | D [13]: 4.94 10^-7cm2/sec
21 | COc1n[n+]([O-])c2ccccc2[n+]1[O-] | 1100 | 1 | 34 |  | 4 | 3.1 |  | 
22 | CCc1n[n+]([O-])c2cc(OCCCO)ccc2[n+]1[O-] | 2700 | 146 | 34 | 31.6 | 161 | 6.9 |  | 
23 | CCc1n[n+]([O-])c2ccc(OC)cc2[n+]1[O-].Cl |  |  |  |  |  |  | 3 | 
24 | Cl.[O-][n+]1nc(CCCN2CCOCC2)[n+]([O-])c2ccccc21 |  |  |  |  |  |  | > 46 | 

Row | Structure (SMILES) | IC50 [1] [nM] | Ratio IC50 [2] | Penetration half distance [3] [µm] | Activity [4] [µM·h] | Ratio IC50 [5] | IC50 [6] [µM] | solubility [17] [mM] | other results
25 | Cc1ccc2c(c1)[n+]([O-])c(CCO)n[n+]2[O-].Cl |  |  |  |  |  |  | 7 | 
26 | CCc1n[n+]([O-])c2cc(OCCN(C)C)ccc2[n+]1[O-].Cl |  |  |  |  |  |  | > 51 | 
27 | CCc1n[n+]([O-])c2ccc(OCCCO)cc2[n+]1[O-].Cl |  |  |  |  |  |  | 10 | 
28 | CCc1n[n+]([O-])c2ccc(OCCN(C)C)cc2[n+]1[O-].Cl |  |  |  |  |  |  | > 49 | 
29 | CCc1n[n+]([O-])c2ccccc2[n+]1[O-].Cl |  |  |  |  |  |  | 15 | 
30 | COCCc1n[n+]([O-])c2ccccc2[n+]1[O-].Cl |  |  |  |  |  |  | > 21 | 
31 | CCc1n[n+]([O-])c2ccc(OCCN3CCCCC3)cc2[n+]1[O-].Cl |  |  |  |  |  |  | > 48 | 
32 | CCc1n[n+]([O-])c2cc(OCCOC)ccc2[n+]1[O-].Cl |  |  |  |  |  |  | 2 | 
33 | Cl.[O-][n+]1nc(CCCO)[n+]([O-])c2ccccc21 |  |  |  |  |  |  | 50 | 
34 | CCc1n[n+]([O-])c2cc(OCCCO)ccc2[n+]1[O-].Cl |  |  |  |  |  |  | 17 | 
35 | CCc1n[n+]([O-])c2cc(OCCCN3CCOCC3)ccc2[n+]1[O-].Cl |  |  |  |  |  |  | > 48 | 
36 | Cl.[O-][n+]1nc(-c2ccccc2)[n+]([O-])c2ccccc21 |  |  |  |  |  |  | 0.3 | 
37 | COc1n[n+]([O-])c2ccccc2[n+]1[O-].Cl |  |  |  |  |  |  | 23 | 
38 | Cl.[O-][n+]1nc(CCN2CCOCC2)[n+]([O-])c2ccccc21 |  |  |  |  |  |  | 42 | 
39 | CCc1n[n+]([O-])c2ccc(OCCO)cc2[n+]1[O-].Cl |  |  |  |  |  |  | 21 | 
40 | CCc1n[n+]([O-])c2ccc(OCCOC)cc2[n+]1[O-].Cl |  |  |  |  |  |  | 3 | 
41 | CCc1n[n+]([O-])c2ccc(OCCCN3CCOCC3)cc2[n+]1[O-].Cl |  |  |  |  |  |  | > 47 | 
42 | COCCc1n[n+]([O-])c2ccc(C)cc2[n+]1[O-].Cl |  |  |  |  |  |  | 3 | 
43 | COCCCc1n[n+]([O-])c2ccccc2[n+]1[O-].Cl |  |  |  |  |  |  | 21 | 
44 | Cc1n[n+]([O-])c2ccccc2[n+]1[O-].Cl |  |  |  |  |  |  | 28 | 
45 | Cl.[O-][n+]1nc(CCO)[n+]([O-])c2ccccc21 |  |  |  |  |  |  | 34 | 
46 | CN(C)CCCc1n[n+]([O-])c2ccccc2[n+]1[O-].Cl |  |  |  |  |  |  | 51 | 
47 | CCc1n[n+]([O-])c2ccc(C)cc2[n+]1[O-].Cl |  |  |  |  |  |  | 4 | 
48 | Cl.[O-][n+]1nc(CCCN2CCCCC2)[n+]([O-])c2ccccc21 |  |  |  |  |  |  | 43 | 
